Converted amounts (≈) assume the structure as drawn.
Experiments:
[1] = Solubility of the compound in FeSSIF; format: physicochemical
[2] = target: T1, Glucose-dependent insulinotropic receptor (Homo sapiens) (UniProt Q8TDV5); assay: Intrinsic activity at human GPR119 expressed in HEK293 cells assessed as intracellular cAMP accumulation after 30 mins by HTRF assay relative to oleoylethanolamide; format: functional, cell-based
T1 sequence (whole entry): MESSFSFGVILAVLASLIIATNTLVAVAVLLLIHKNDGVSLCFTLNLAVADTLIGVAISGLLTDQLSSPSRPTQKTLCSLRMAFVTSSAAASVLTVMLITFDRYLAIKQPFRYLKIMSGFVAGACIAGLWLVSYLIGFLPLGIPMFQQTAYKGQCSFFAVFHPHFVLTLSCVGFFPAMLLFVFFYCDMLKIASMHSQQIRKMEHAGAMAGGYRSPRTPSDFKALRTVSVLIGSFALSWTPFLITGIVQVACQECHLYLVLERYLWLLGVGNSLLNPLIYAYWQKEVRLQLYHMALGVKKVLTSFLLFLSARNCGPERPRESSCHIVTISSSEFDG
How it was run: (§1)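 Anti-cAMP cryptate in lysis buffer was then added for 3 h at room temperature in the dark, and cAMP was read by HTRF. EC50 is the concentration giving 50% of the maximal OEA response; intrinsic activity is expressed as % of OEA (100%).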

[3] = target: T2, Glucose-dependent insulinotropic receptor (Homo sapiens, UniProt Q8TDV5); assay: Agonist activity at human GPR119 expressed in HEK293 cells assessed as intracellular cAMP accumulation after 30 mins by HTRF assay; format: functional, cell-based; how it was run: as §1
T2 sequence (Q8TDV5 whole entry): T1 sequence (whole entry)

[4] = Solubility of the compound in Japanese pharmacopoeia first fluid at pH 1.2; format: physicochemical
How it was run: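 Solubility was measured in Japanese Pharmacopoeia 1st fluid for dissolution testing, adjusted to pH 1.2.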

[5] = Metabolic stability in human liver microsomes assessed as parent compound remaining at 5 uM after 1 hr; format: ADME, Microsome; details: read-out: Stability
How it was run: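 Compound (5 μM) was incubated with human liver microsomes ([…]) for 1 h. Percent of compound remaining was reported.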

[6] = Metabolic stability in rat liver microsomes assessed as parent compound remaining at 5 uM after 1 hr; format: ADME, Microsome; details: read-out: Stability
How it was run: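 Compound (5 μM) was incubated with rat liver microsomes ([…]) for 1 h. Percent of compound remaining was reported.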

Row | solubility [1] | Intrinsic activity [2] | EC50 [3] | solubility [4] | remaining at 1 h, 5 µM [5] | remaining at 1 h, 5 µM [6] | SMILES
1 | 4.3 µM (≈ 2.11 µg/mL) | 61% | 98 nM | 0.7 µM (≈ 0.344 µg/mL) | – | – | CC(C)c1c(Nc2ccc(S(C)(=O)=O)cc2F)ncnc1O[C@H]1CC[C@]2(CC1)COC(C)(C)C2
2 | 49.8 µM (≈ 23.7 µg/mL) | 128% | 45 nM | > 475 µM | 91% | 93% | Cc1c(Nc2ccc(S(C)(=O)=O)cc2F)ncnc1N(C)[C@H]1CC[C@]2(CC1)COC(C)(C)C2
3 | 42.5 µM (≈ 20.3 µg/mL) | 17% | > 1000 nM | 13 µM (≈ 6.21 µg/mL) | – | – | Cc1c(O[C@H]2CC[C@]3(CC2)COC(C)(C)C3)ncnc1N(C)c1ccc(S(C)(=O)=O)cc1F
4 | 8.6 µM (≈ 3.83 µg/mL) | 92% | 139 nM | 4.4 µM (≈ 1.96 µg/mL) | – | – | Cc1c(Nc2ccc(S(C)(=O)=O)cc2)ncnc1O[C@H]1CC[C@]2(CC1)COC(C)(C)C2
5 | 19.8 µM (≈ 9.06 µg/mL) | 87% | 15 nM | 7 µM (≈ 3.2 µg/mL) | – | – | CC1(C)C[C@]2(CC[C@H](Oc3cc(N4CCc5cc(S(C)(=O)=O)ccc54)ncn3)CC2)CO1
6 | 15.2 µM (≈ 7.23 µg/mL) | 90% | 5 nM | 18.9 µM (≈ 8.99 µg/mL) | – | – | CC1(C)C[C@]2(CC[C@H](Oc3ncnc4c3CCN4c3ccc(S(C)(=O)=O)cc3F)CC2)CO1
7 | 25.5 µM (≈ 12 µg/mL) | 38% | > 1000 nM | 2.8 µM (≈ 1.32 µg/mL) | – | – | Cc1c(O[C@H]2CC[C@]3(CC2)COC(C)(C)C3)ncnc1N1CCc2cc(S(C)(=O)=O)ccc21
8 | 24.3 µM (≈ 11.4 µg/mL) | 108% | 16 nM | 418 µM (≈ 197 µg/mL) | 89% | 80% | CN(c1cc(N2CCc3cc(S(C)(=O)=O)ccc32)ncn1)[C@H]1CC[C@]2(CC1)COC(C)(C)C2
9 | 67.5 µM (≈ 32.2 µg/mL) | 82% | 42 nM | 4.6 µM (≈ 2.2 µg/mL) | – | – | CCc1c(Nc2ccc(S(C)(=O)=O)cc2F)ncnc1O[C@H]1CC[C@]2(CC1)COC(C)(C)C2
10 | – | 109% | 89 nM | – | – | – | CC(O[C@H]1CC[C@]2(CC1)COC(C)(C)C2)c1nc(-c2ccc(S(C)(=O)=O)c(F)c2)no1 (some centres undefined)
11 | – | 79% | 85 nM | – | – | – | CC1(C)C[C@]2(CC[C@H](c3nc(COc4ccc(-n5cnnn5)cc4)cs3)CC2)CO1
12 | 33.4 µM (≈ 15.5 µg/mL) | 62% | 59 nM | < 0.5 µM | – | – | Cc1c(Oc2ccc(S(C)(=O)=O)cc2F)ncnc1O[C@H]1CC[C@]2(CC1)COC(C)(C)C2
13 | 15.8 µM (≈ 7.32 µg/mL) | 91% | 13 nM | 5.3 µM (≈ 2.46 µg/mL) | – | – | Cc1c(Nc2ccc(S(C)(=O)=O)cc2F)ncnc1O[C@H]1CC[C@]2(CC1)COC(C)(C)C2
14 | 75.3 µM (≈ 36.8 µg/mL) | 118% | 39 nM | > 475 µM | 99% | 94% | CN(c1ncnc2c1CCN2c1ccc(S(C)(=O)=O)cc1F)[C@H]1CC[C@]2(CC1)COC(C)(C)C2
15 | 65.2 µM (≈ 29.8 µg/mL) | 101% | 33 nM | 128 µM (≈ 58.7 µg/mL) | 77% | 44% | Cc1c(Nc2ccc(C(=O)N(C)C)cc2F)ncnc1O[C@H]1CC[C@]2(CC1)COC(C)(C)C2

— ChEMBL document CHEMBL4330099, “Lead generation and optimization of novel GPR119 agonists with a spirocyclic cyclohexane structure” (Bioorg Med Chem Lett, 2019)
